# Rpn11 inh = Rpn11 (human) deubiquitinase inhibition; 0.59% of 360,000 active; calls only at 20 µM; O00487; human 26S proteasome, Ub4-pepOG fluorescence polarization; 20S core pre-blocked with epoxomicin; AID 588493;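 active = inhibition at 20 µM, scaled to each plate's controls, above about 33%, limit read from the data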
# CRFR2-BP ag = agonists of human CRF-binding protein/CRF-R2 receptor complex; HEK293 CRF-R2/CRF-BP, calcium dye fluorescence (FLIPR); percent of saturating CRF peptide response; activation, % at 13.2 µM; 0.46% of 350,000 active; AID 588473;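 active = activation of at least 50%, plus an integration ratio under a set limit after plate pattern correction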;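 also: plate controls were neutral control wells without compound for no effect and CRF at EC100 for full effect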
# HNF4A DNA FP = change in binding of human HNF4 alpha to DNA; P41235; HNF4a-FITC DNA binding, fluorescence polarization, 1 h; activity change, % at 10 µM; 0.3% of 360,000 active; AID 1224865; in the data active = activity change above about 30%, passing the limit was not always enough
# Target sequence (P41235 whole entry, looked up): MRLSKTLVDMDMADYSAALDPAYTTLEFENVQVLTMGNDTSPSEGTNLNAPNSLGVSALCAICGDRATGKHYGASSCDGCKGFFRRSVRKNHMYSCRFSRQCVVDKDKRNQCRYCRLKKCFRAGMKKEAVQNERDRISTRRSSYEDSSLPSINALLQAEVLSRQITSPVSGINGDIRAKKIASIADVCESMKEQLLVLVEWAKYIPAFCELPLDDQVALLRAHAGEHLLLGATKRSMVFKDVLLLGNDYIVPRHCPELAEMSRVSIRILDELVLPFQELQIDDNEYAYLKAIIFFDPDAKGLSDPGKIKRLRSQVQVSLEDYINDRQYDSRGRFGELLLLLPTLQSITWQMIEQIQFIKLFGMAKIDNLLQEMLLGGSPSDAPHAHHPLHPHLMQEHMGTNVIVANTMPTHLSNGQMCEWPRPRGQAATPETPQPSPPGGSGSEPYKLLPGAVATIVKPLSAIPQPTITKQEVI
# TPT1 inh = C. albicans TPT1 enzyme inhibition; recombinant caTPT1, FP RNA substrate dephosphorylation; inhibition, % at 5 µM; 0.81% of 300,000 active; AID 1962;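 active = inhibition above the mean of all tested compounds plus 3 SD, set per screening campaign, cut at about 24% in these data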;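 also: plate controls were DMSO alone for no effect and ferristatin control at 100 nM for full effect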
# CRFR2-BP antag = blocks CRF-induced signaling of the CRF-BP/CRF-R2 complex; HEK293 CRF-R2/CRF-BP, CRF-induced calcium fluorescence; inhibition, % at 11.8 µM; 0.59% of 350,000 active; AID 588475;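 active = inhibition of the ligand-induced calcium signal above about 50% at the single tested concentration, limit read from the data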
# CSN deneddyl inh = blocks human CSN-mediated cullin deneddylation | 0.38% of 360,000 active | inhibition, % at 12.5 µM | Purified CSN, SCF-Nedd8-OG deneddylation, fluorescence polarization | Q92905;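 active = pattern-corrected inhibition above about 35%, with an unprinted fluorescence ratio check between 0.5 and 1.5, limit read from the data, passing the limit was not always enough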;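 also: 0% = enzyme with substrate and 100% = substrate without enzyme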
#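 Material: human Csn5 produced in HEK293T cells; Input: enzyme 0.24 nM; Reagent: SCFSkp2-Nedd8OG substrate at 10 nM final; Dosing: 12.5 µM compound; Incubation: 90 min reaction at room temperature; Detection: fluorescence polarization of the substrate; Evaluation: % inhibition of substrate cleavage by Csn5; Control set: substrate-only high control, full reaction low control.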
# * = called active by the depositor; i = inactive; nt = no result shown; + = active, no number. This is a sample that favours compounds with a hit; in the whole collection about 2.3% have one here.
SMILES,Rpn11 inh,CRFR2-BP ag,HNF4A DNA FP,TPT1 inh,CRFR2-BP antag,CSN deneddyl inh
CCN(c1cccc(C)c1)c1nc2ccsc2c(=O)s1,i,-6,0,2,70*,-3
O=C(c1ccc2c(c1)OCO2)C1CCCN(Cc2cc(F)ccc2-n2cccn2)C1 (stereo not given),i,56*,1,-1,-50,-5
O=C(Nc1ccccc1C(=O)Nc1ccccc1C(=O)O)c1ccccc1,i,0,-1,-3,53*,7
COc1ccc(N2C(=O)CC(N3CCN(Cc4ccc5c(c4)OCO5)CC3)C2=O)cc1 (stereo not given),i,3,-2,-2,7,-5
COc1ccccc1CNc1nc(NC(C)C)nc2ccsc12,i,nt,0,nt,nt,4
Cc1cc(NS(=O)(=O)c2c(C(=O)N3CCOCC3)c(C)n(C)c2C)ccc1Br,i,-1,3,0,92*,1
C#CCOCCOCCOCCNc1nc(N2CCN(C(=O)CCCCCCCCCCNC(=O)[C@@H](CCSC)n3cc(CCO)nn3)CC2)nc(N2CCN(C(=O)CCCCCCCCCCNC(=O)[C@H]([C@@H](C)CC)n3cc(CCCCN=C(N)N)nn3)CC2)n1,+,0,212,-4,1,139*
CC1CCN(Cc2c(C(=O)O)nnn2-c2nonc2N)CC1,i,-2,-3,2,11,5
Clc1ccc2c(N/N=C/c3ccccc3Br)ccnc2c1,i,-2,11,-2,-10,6
NC(CCc1ccccc1)c1csc(Nc2ccc(C(F)(F)F)cn2)n1 (stereo not given),i,nt,0,nt,nt,-2
Cc1ccc(-n2nc3c(=O)n(CC(=O)NCc4cccs4)nc(C)c3c2C)cc1,i,-1,0,1,64*,-3
COc1ccc(C(=O)Nc2nc(-c3ccc([N+](=O)[O-])cc3)c(-c3ccc(OC)cc3)s2)cc1,+,46,21,2,-67,6
O=C(Nc1ccccn1)c1ccc([N+](=O)[O-])o1,i,12,-2,0,31,-5
Cc1c(NS(=O)(=O)c2ccc(Br)cc2)c(=O)n(-c2ccccc2)n1C,i,-3,2,0,13,-3
CN(C)CCN(C(=O)CN1C(=O)c2ccccc2C1=O)c1nc2cc3c(cc2s1)OCO3,i,0,-3,-1,-5,-7
O=S(N1CCc2ccccc21)C12CC3CC(CC(C3)C1)C2 (stereo not given),i,-5,1,-1,17,-8
N#CCSc1ncnc2sc3c(c12)CCC3,i,1,9,12,7,38*
CC1CC(C)(C)N(C(=O)CN2CCN(C)CC2)c2ccccc21 (stereo not given),i,1,-1,1,-9,5
Cc1cc(/C=c2/sc3nc4ccccc4n3c2=O)c(C)n1-c1ccccn1,i,8,7,5,35,4
OCCNc1nc(N2CCCC2)nc(N2CCCC2)n1,i,0,0,0,-5,0
CC(C)CCNC(=O)C(c1ccc(O)cc1)N(C(=O)C1COc2ccccc2O1)c1cccc(O)c1 (stereo not given),i,0,3,-1,17,2
O=C(Nc1nnc(S(=O)(=O)N2CCCCC2)s1)c1cccc(Br)c1,i,14,-6,-2,58*,-3
CCn1cc(C(=O)Nc2ccc3c(c2)OCCO3)c2cc(OC)c(OC)cc2c1=O,i,-1,-1,-4,7,5
CC1CC(C)(C)N(C(=O)CN2C(=O)c3ccccc3C2=O)c2ccccc21 (stereo not given),i,114*,-2,-1,-132,1
COc1ccc(NC(=O)C(CCS(C)(=O)=O)NC(C)=O)cc1 (stereo not given),i,-1,1,-1,9,2
CC1=C(C)CC(C(=O)NNC(=O)c2ccccc2)C(C(=O)O)C1 (stereo not given),i,0,1,0,-17,2
COC(=O)C(OC(=O)c1ccccc1)C(C)Br (stereo not given),i,-3,-1,nt,63*,0
CCc1ccc(Nc2n[n+](-c3ccccc3)c(-c3ccc(OCc4ccccc4)cc3)s2)cc1,i,1,-5,-1,1,7
CC(/C=C1\SC(=S)N(NS(=O)(=O)c2ccccc2)C1=O)=C\c1ccccc1,i,-2,-8,5,93*,8

# Screening data from PubChem.
